Test results: ChEMBL document CHEMBL1955723, “Discovery and synthesis of namalide reveals a new anabaenopeptin scaffold and peptidase inhibitor” (J Med Chem, 2012)
Calls of active or inactive are those of the source. The calls are words filed in the database; no cut-off is given here.

What was measured:
[1] = Inhibition of alpha chymotrypsin using N-benzoyl-L-tyrosine ethyl ester as substrate at 60 ug/mL after 5 mins by colorimetry
Outline: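 α-Chymotrypsin, 1 U, 25 °C, in a 10 mm quartz cuvette, 200 μL final; inhibitor from DMSO (typically 1 mM stock, 10 μL) or DMSO alone. Absorbance read at 256 nm after 5 min incubation; tested up to 60 μg/mL.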

[2] = target: T1, Carboxypeptidase A1 (Bos taurus) (UniProt P00730); assay: Inhibition of bovine pancreas carboxypeptidase A using N-(4-methoxyphenylazoformyl)-phenylalanine as substrate at 30 uM after 5 mins by colorimetry
T1 sequence (whole entry): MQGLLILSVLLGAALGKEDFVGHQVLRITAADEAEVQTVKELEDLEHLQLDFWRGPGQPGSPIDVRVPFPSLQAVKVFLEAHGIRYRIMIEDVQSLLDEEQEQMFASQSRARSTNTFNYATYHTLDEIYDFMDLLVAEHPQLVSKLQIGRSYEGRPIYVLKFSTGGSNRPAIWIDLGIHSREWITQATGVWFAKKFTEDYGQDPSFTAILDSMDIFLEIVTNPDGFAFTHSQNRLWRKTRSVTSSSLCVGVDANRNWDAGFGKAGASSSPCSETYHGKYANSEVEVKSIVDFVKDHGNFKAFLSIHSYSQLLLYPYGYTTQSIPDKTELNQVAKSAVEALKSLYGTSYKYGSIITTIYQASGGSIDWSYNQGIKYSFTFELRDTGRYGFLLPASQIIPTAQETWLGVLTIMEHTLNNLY

[3] = target: T2, Carboxypeptidase B2 (Homo sapiens) (UniProt Q96IY4); assay: Inhibition of carboxypeptidase U at 60 ug/mL
T2 sequence (whole entry): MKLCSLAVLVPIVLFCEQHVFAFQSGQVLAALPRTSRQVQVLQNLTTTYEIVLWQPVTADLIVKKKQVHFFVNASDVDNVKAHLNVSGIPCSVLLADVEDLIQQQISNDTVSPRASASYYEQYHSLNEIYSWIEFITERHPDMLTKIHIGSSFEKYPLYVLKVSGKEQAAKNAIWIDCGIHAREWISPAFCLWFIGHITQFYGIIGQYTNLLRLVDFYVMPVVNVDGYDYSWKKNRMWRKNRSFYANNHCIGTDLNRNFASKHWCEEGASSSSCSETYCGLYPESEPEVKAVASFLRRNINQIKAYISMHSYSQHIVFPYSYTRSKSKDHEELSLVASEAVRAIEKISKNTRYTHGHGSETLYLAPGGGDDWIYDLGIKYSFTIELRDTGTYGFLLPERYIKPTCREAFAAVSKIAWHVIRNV
Outline: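 CPU (activated TAFI) assayed with a commercial TAFIa kit per manufacturer's instructions, run like the CPA/chymotrypsin assays; compounds tested up to 60 μg/mL.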

[4] = target: T3, Carboxypeptidase A1 (Bos taurus, UniProt P00730); assay: Inhibition of bovine pancreas carboxypeptidase A using N-(4-methoxyphenylazoformyl)-phenylalanine as substrate after 5 mins by colorimetry
T3 sequence (P00730 whole entry): T1 sequence (whole entry)
Outline: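 Bovine pancreas CPA, 1 U, 25 °C, 200 μL final; inhibitor added from DMSO (typically 1 mM stock, 10 μL) or DMSO alone. Absorbance at 350 nm after 5 min. Curves fitted to %inhibition=[…].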

[5] = Solubility of the compound; type: physicochemical

Question: Which inhibition [1] does the source give for CC[C@H](C)[C@@H]1NC(=O)[C@@H](NC(=O)N[C@@H](Cc2ccccc2)C(=O)O)CCCCNC(=O)[C@H](Cc2ccccc2)NC1=O here?
Answer: Its inhibition is “inactive”.

Question: And the inhibition [2]?
Answer: Its inhibition is “inactive”.

Question: And the inhibition [3]?
Answer: The inhibition was “inactive”.

Question: For CC[C@H](C)[C@@H]1NC(=O)[C@H](N)CCCCNC(=O)[C@H](Cc2ccccc2)NC1=O, which inhibition [1] is on record?
Answer: Its inhibition is “inactive”.

Question: And the inhibition [2]?
Answer: The inhibition was “inactive”.

Question: And the inhibition [3]?
Answer: Its inhibition is “inactive”.

Question: With CC[C@H](C)[C@@H]1NC(=O)[C@H](NC(=O)N[C@@H](Cc2ccccc2)C(=O)O)CCCCNC(=O)[C@H](Cc2ccccc2)NC1=O [NAMALIDE] as the compound, how does the inhibition [1] read?
Answer: Its inhibition is “inactive”.

Question: And the IC50 [4]?
Answer: The IC50 was 250 nM.

Question: What about the inhibition [3] of the same compound?
Answer: The inhibition was “inactive”.

Question: Which results are given for CC[C@H](C)[C@H](NC(=O)[C@@H](CCCCN)NC(=O)N[C@@H](Cc1ccccc1)C(=O)O)C(=O)N[C@@H](Cc1ccccc1)C(N)=O?
Answer: inhibition [1]: inactive; IC50 [4]: 4500 nM; inhibition [3]: inactive

Question: For CC[C@H](C)[C@@H]1NC(=O)[C@H](NC(=O)N[C@@H](Cc2ccccc2)C(=O)O)CCCCNC(=O)[C@H](Cc2ccccc2)NC(=O)[C@H]([C@@H](C)CC)NC(=O)[C@H](NC(=O)N[C@@H](Cc2ccccc2)C(=O)O)CCCCNC(=O)[C@H](Cc2ccccc2)NC1=O, which inhibition [2] is on record?
Answer: The inhibition was “inactive”.

Question: Which inhibition [2] does the source give for CC[C@@H](C)[C@@H]1NC(=O)[C@H](NC(=O)N[C@@H](Cc2ccccc2)C(=O)O)CCCCNC(=O)[C@H](Cc2ccccc2)NC1=O here?
Answer: The inhibition was “inactive”.

Question: What about the solubility [5] of the same compound?
Answer: The solubility was “Insoluble”.
